Sampled rows, rich in hits. Any-hit rate of the full collection: about 2.2%.
Tn6 DDE FP – disrupts Tn6 cyclic peptide binding to fibrin D-Dimer-E complex; 370,000 compounds, 0.21% hits; inhibition, % at 8.3 µM; Fibrin DD(E) TRITC-Tn6 fluorescence polarization displacement;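 active means inhibition above a per-campaign cutoff: mean of compounds within control limits plus 3 SD, cut at about 15% in these data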;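 further: 0% = median of all compound wells on the plate and 100% = blocking peptide control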
Tn7 DDE FP – DD(E)-Tn7 binding inhibition, primary FP screen; FP displacement of FITC-Tn7 peptide from fibrin DD(E); 0% = median of compound wells per plate; inhibition, % at 8.3 µM; 370,000 compounds, 0.13% hits; AID 720508;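 active means inhibition above the mean of compounds falling within the control limits plus 3 SD of them, cut at about 14% in these data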;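 further: 0% = plate median of compound wells and 100% = 10 µM Aha-Tn7 peptide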
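Also added: labelled Tn7 tracer, 0.1 µM; Assay system: human fibrin DD(E) protein; Amount: 2 µM fibrin DD(E); Schedule: 10 min compound pre-incubation, 3 h probe incubation at room temperature; Repeats: one replicate per compound; Read-out basis: percent inhibition; Measured by: fluorescence polarization of the labelled Tn7 tracer.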
proKLK7 act – activators of human kallikrein-7 zymogen | P49862 | purified proKLK7, EDANS-DABCYL substrate fluorescence; 100% is mature enzyme control, 0% vehicle | activation, % at 7 µM | 370,000 compounds, 0.9% hits;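 active means activation above the mean of all tested compounds plus 3 SD, computed per campaign excluding outliers beyond control limits, cut at about 13% in these data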
Neddyl block – inhibitors of human cullin neddylation; calls only at 25 µM; TR-FRET cullin neddylation, biochemical; P61081+Q13564; 360,000 compounds, 0.58% hits; AID 651699; in the data active means inhibition above about 36%
Target sequence (P61081 whole entry, looked up): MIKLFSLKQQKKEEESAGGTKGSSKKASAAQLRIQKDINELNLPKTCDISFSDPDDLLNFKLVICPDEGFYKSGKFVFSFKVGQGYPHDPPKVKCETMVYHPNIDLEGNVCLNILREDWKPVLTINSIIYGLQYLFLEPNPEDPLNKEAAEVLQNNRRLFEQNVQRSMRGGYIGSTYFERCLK
Target sequence (Q13564 whole entry, looked up): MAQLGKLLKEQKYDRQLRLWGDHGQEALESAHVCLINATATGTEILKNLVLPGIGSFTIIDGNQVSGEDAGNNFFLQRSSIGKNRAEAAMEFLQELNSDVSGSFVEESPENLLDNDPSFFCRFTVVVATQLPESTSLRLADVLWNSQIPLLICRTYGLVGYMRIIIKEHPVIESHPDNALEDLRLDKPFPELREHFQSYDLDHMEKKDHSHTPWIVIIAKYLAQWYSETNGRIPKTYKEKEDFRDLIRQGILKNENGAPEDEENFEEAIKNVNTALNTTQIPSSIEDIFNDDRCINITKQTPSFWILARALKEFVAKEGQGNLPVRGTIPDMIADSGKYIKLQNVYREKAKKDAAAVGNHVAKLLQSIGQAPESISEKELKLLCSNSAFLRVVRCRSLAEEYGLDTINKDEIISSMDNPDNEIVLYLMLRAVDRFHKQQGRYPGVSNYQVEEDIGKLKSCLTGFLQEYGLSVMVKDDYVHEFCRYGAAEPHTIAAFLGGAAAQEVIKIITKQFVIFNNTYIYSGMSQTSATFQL
MT1-MMP act inh – blocks activation of human MT1-MMP; HT1080 RFP-PRO-GFP cells, GFP/RFP ratio fluorescence, overnight; percent of plate control window, DMSO zero; AID 651647; P50281; 360,000 compounds, 0.061% hits; GFP/RFP ratio change, % at 20 µM;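 active means GFP/RFP ratio change of at least 30% with cell ATP level not reduced by more than half and red fluorescence within 50% of control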
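Test system: HT1080 cells expressing an RFP-PRO-GFP fluorescent reporter construct / Compound dosing: single-point 20 µM compound, 1% DMSO / Schedule: cells overnight before dosing, compound overnight, 37 °C, 5% CO2 / Evaluation: GFP/RFP fluorescence ratio / Control set: DMSO and RFP-L50D-GFP cell wells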
SKN-1 inh – inhibitors of C. elegans SKN-1; C. elegans VP596 Pgst-4::GFP/RFP ratio, acrylamide-induced, 24 h; inhibition, % at 21.8 µM; 360,000 compounds, 0.49% hits; AID 624304;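 active means interference check ratio from 0.5 to 1.5 plus GFP to RFP signal ratio inhibition reaching or exceeding a fixed threshold, cut at about 30% in these data, passing the limit was not always enough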
Neddyl conf – confirmation of human cullin neddylation inhibitors | shares compounds with Neddyl block | TR-FRET cullin neddylation biochemical assay | calls only at 25 µM | 1,800 compounds, 13% hits; in the data active means inhibition above about 40%;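 further: neddylation substrate is the cullin 1 ring ligase complex with SKP2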
Starred values were filed as active, the others as inactive; i = inactive; nt = not tested or not shown; + = active, no number.

SMILES | Tn6 DDE FP | Tn7 DDE FP | proKLK7 act | Neddyl block | MT1-MMP act inh | SKN-1 inh | Neddyl conf
CC(=O)Nc1ccc(S(=O)(=O)N(C)CC(=O)N/N=C/c2cccs2)cc1 | -5.6 | -3.3 | -0.4 | i | -0.2 | -3.9 | nt
O=C(Nc1nc(-c2cccnc2)cs1)c1cccc([N+](=O)[O-])c1 | -0.7 | -2.0 | -0.2 | i | 1.8 | 0.9 | nt
COc1ccc(C2=NN(C(=O)c3ccncc3)C(c3ccccc3O)C2)cc1 (stereo unspecified) | -4.8 | -0.7 | 0.3 | i | -7.4 | 10.8 | nt
COC(=O)CCC(=O)Nc1ccc(S(=O)(=O)Nc2cc(OC)nc(OC)n2)cc1 | -0.3 | -5.1 | 0.7 | i | -0.9 | 4.0 | nt
Cc1cc2n(n1)C(c1ccc(O)cc1)Nc1ccccc1-2 (stereo unspecified) | 8.1 | -2.2 | -0.5 | + | nt | -12.5 | i
COc1ccccc1CC(NC(C)=O)C(=O)NC1CCN(C(=O)c2cccc(Cl)c2)CC1 (stereo unspecified) | -1.5 | 0.3 | -0.2 | i | 2.3 | -5.6 | nt
Cc1cc(F)ccc1S(=O)(=O)Nc1ccccc1C(=O)NCc1ccccn1 | -1.7 | -0.2 | 1.1 | + | 1.6 | -1.4 | i
O=C(c1cc2c(s1)-c1ccccc1S(=O)(=O)C2)N1CCCC1 | 0.8 | -0.8 | 0.6 | i | 0.7 | -9.1 | nt
CC(=O)Nc1cccc2c1C(=O)NC2=O | -7.6 | 1.7 | -25.5 | + | -2.5 | 31.9 | +
Cc1ccc(-c2ccc(C(=O)Nc3ccccc3)o2)c2ccccc12 | -4.4 | -4.5 | -130.9 | + | -0.4 | 18.0 | i
CCCCCn1c(=NC(=O)c2cccnc2)c(C#N)cc2c(=O)n3cccc(C)c3nc21 | 7.9 | 2.3 | -11.9 | nt | 0.4 | 4.0 | nt
O=C(Nc1cccc(F)c1)C1CCCN(S(=O)(=O)c2ccccc2)C1 (stereo unspecified) | 6.8 | 7.0 | 0.2 | i | -1.2 | 3.2 | nt
CCc1cc(C(=O)c2ccc(OC)cc2)c(N)s1 | 2.9 | -1.3 | -0.1 | i | 3.4 | 19.6 | nt
COc1ccc(Nc2nc(-c3ccc(OC)cc3)cs2)cc1 | -2.7 | 4.9 | -0.2 | i | 1.2 | 7.0 | nt
O=C(c1cc2c(=O)n3ccccc3nc2s1)N1CCN(c2cccc(Cl)c2)CC1 | 1.6 | -3.6 | -0.9 | nt | 3.5 | 1.0 | nt
O=C(Nc1ccc2nc(-c3ccccc3)oc2c1)c1ccco1 | 3.6 | -5.2 | 1.4 | + | 5.2 | 75.3* | i
COC(=O)c1ccc(/C=C2\CCn3c2nc2cc(C(=O)O)ccc2c3=O)cc1 | nt | nt | nt | + | 4.2 | 4.0 | +
COCCCn1c(=O)c2ccccc2n(Cc2ccc(C)cc2)c1=O | 6.1 | 0.6 | 0.2 | i | -4.5 | 15.9 | nt
CC(C)OC(=O)/C(=C\c1cccnc1)NC(=O)c1ccccc1 | 4.4 | -2.2 | 0.3 | i | 2.1 | 3.3 | nt
COc1ccc(-c2nnn3c2Cn2c4ccccc4c(=O)n2[C@@H](C)C3)cc1 | -5.0 | -1.2 | 0.5 | nt | nt | nt | nt
O=c1ncccn1C1OC(CO)C(O)C1O (stereo unspecified) | -11.2 | -2.0 | 0.3 | i | 2.6 | 3.6 | nt
COC(=O)c1cc(=O)nc2sc(-c3cccs3)nn12 | 4.5 | -2.6 | -23.8 | + | -0.5 | 6.7 | i
Cc1cc(C)nc(-n2nc(C)c3c(C(=O)O)cc(-c4cccc(Br)c4)nc32)n1 | -1.2 | 4.8 | 0.8 | + | -1.1 | -17.0 | i
CCn1c(CSCc2ccc(C)cc2)nnc1SCC(=O)NCc1ccccc1 | -3.3 | 0.6 | 0.2 | i | 2.9 | -2.3 | nt
O=C(Nc1ccc2c(c1)C(=O)NC2=O)c1cccc(C(F)(F)F)c1 | -5.4 | 1.0 | -32.7 | + | 0.0 | 3.1 | i
SMILES | Tn6 DDE FP | Tn7 DDE FP | proKLK7 act | Neddyl block | MT1-MMP act inh | SKN-1 inh | Neddyl conf
O=C(/C=C/c1ccccc1Cl)Nc1ccc2c(c1)C(=O)NC2=O | -4.5 | -1.7 | -2.1 | nt | 2.5 | -21.4 | nt
COc1ccc(-c2cc(=O)oc3cc(O)ccc23)cc1 | 6.8 | 5.8 | -25.7 | nt | -19.1 | -2.4 | nt
CCOC(=O)c1c(C)oc2cc(Cl)c(O)c(CN(C)C)c12 | -7.0 | -4.7 | 0.8 | i | -4.2 | 1.9 | nt
O=C(c1cnn2c(C(F)F)cc(-c3ccccc3)nc12)N1CCc2ccccc2C1 | -10.5 | -1.9 | -2.5 | + | -4.3 | 0.6 | i
COc1ccc(C(=O)Nc2ccc(NC(=O)c3ccccc3)cc2)cc1S(=O)(=O)N1CCOCC1 | 1.4 | -5.6 | 0.4 | + | -5.1 | 15.0 | i
Cc1c(Oc2ccc(C(F)(F)F)cc2[N+](=O)[O-])ccc2c3c(c(=O)oc12)CCC3 | 4.8 | -5.6 | -19.3 | + | -12.4 | -1.6 | i
COc1ccc2cc(/C(C)=N/NC(=O)C3CC3)ccc2c1 | 0.6 | 2.6 | 5.4 | + | 4.6 | 19.0 | i
COc1ccccc1NC(=O)CCC(=O)Nc1nnc(C2CCCCC2)s1 | 2.6 | -0.5 | 0.5 | i | 0.6 | -8.6 | nt
CCOC(=O)C1=C(C)NC(C)=C(C(=O)OCC)C1C(=O)OCC(=O)NCc1ccc(F)cc1 | 2.2 | 3.1 | 2.6 | + | -7.0 | 1.0 | nt
Cc1cc(N/C(=N/S(=O)(=O)c2ccc(F)cc2)c2ccccc2)n(-c2ccccc2)n1 | -1.2 | -6.4 | 0.2 | + | -6.6 | 3.6 | i
COc1ccc([C@H]2OC(=O)C[C@@H]2C(=O)N2CCN(c3ccccc3F)CC2)cc1OC | -1.3 | 0.8 | 0.3 | nt | nt | nt | nt
CC(C)COc1ccc(-c2nnc(-c3ccco3)o2)cc1 | -10.7 | -0.4 | -0.2 | nt | 3.8 | 43.2* | nt
C[C@H](CO)N1C[C@H](C)[C@H](CN(C)C(=O)NC2CCCCC2)Oc2cc(-c3cccnc3)ccc2S1(=O)=O | -1.2 | -0.7 | -0.2 | i | 2.2 | -4.7 | nt
CCCCn1c2nc3ccccc3nc2c2c(=O)n(-c3ccccc3)cnc21 | 5.1 | 10.9 | -1.2 | + | 1.2 | -2.4 | i
CCCCN(CC)CCCNC(=O)c1cc2c(=O)n(C)c3ccccc3c2n1C | 0.9 | 0.5 | 0.6 | + | 7.3 | 14.8 | i
O=C(O)CN(c1ccccn1)S(=O)(=O)c1ccccc1 | 1.3 | 2.2 | -0.3 | + | -2.0 | -4.5 | i
O=C(OC1CCOC1=O)c1cccc(S(=O)(=O)N2CCc3ccccc3C2)c1 (stereo unspecified) | -4.6 | 3.6 | 0.1 | i | 0.9 | -11.3 | nt
Cc1cc(=O)oc2c(C)c(OCC(=O)N(C)C)ccc12 | -8.1 | 0.1 | -0.5 | + | 4.0 | -3.0 | i
O=C(O)c1cccc(Nc2c3ccccc3nc3ccccc23)c1 | -0.5 | -4.6 | 5.7 | + | 8.0 | 0.3 | i
CCOC(=O)c1c(C)n(C)c2ccc(OC(=O)c3ccc([N+](=O)[O-])cc3)cc12 | 5.3 | 4.0 | 0.6 | i | 3.8 | 0.0 | nt

Assay outcomes from PubChem.
